One may read the IC50 as the concentration at which inhibition is half-maximal. Read a low IC50 as higher potency.

For test [1], the target named is Muscarinic acetylcholine receptor. Put plainly: Displacement of [3H]QNB from Muscarinic acetylcholine receptor of rat brain membrane. Background: In a radioligand displacement assay an active substance lowers the binding of a labelled ligand.
Test [2] concerns Mus musculus. The test is described as follows: Tested for physostigmine lethality at a dose of 10 mg/kg after oral administration in mice. It counts as functional. The method in brief: (§1)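 Groups of 10 CFW mice (19-26 g) given test compound in distilled water or 0.5% carboxymethylcellulose 1 h (0.5 h for hyoscine) before physostigmine 1 mg/kg ip. Tremor or death scored at 10, 20 and 60 min after physostigmine (dead at 10 min = 4, dead later = 3, marked tremor = 2, slight tremor = 1, no effect = 0). Value is percent reduction in group score versus control group.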

Test [3] deals with Mus musculus. The test is described as follows: Tested for physostigmine lethality at a dose of 5 mg/kg after oral administration in mice. It counts as functional. The essentials:
as §1

For test [4], the system named is Mus musculus. Put plainly: Tested for physostigmine lethality at a dose of 2.5 mg/kg after oral administration in mice. It is filed as functional. The method in brief:
as §1

Test [5] relates to Mus musculus. The test is described as follows: Tested for physostigmine lethality at a dose of 15 mg/kg after oral administration in mice. It counts as functional. The method in brief:
as §1

Test [6] concerns Mus musculus. Put plainly: Tested for physostigmine lethality at a dose of 25 mg/kg after oral administration in mice. It is filed as functional. The essentials: as §1
Test [7] concerns Mus musculus. Put plainly: Tested for physostigmine lethality at a dose of 50 mg/kg after oral administration in mice. It counts as functional. The method in brief:
as §1

The test system of test [8] is Mus musculus. The test is described as follows: Tested for physostigmine lethality at a dose of 20 mg/kg after oral administration in mice. It is filed as functional. The method in brief: as §1
Test [9] deals with Mus musculus. Put plainly: Tested for physostigmine lethality at a dose of 8 mg/kg after oral administration in mice. It counts as functional. The essentials: as §1
Test [10] relates to Mus musculus. Put plainly: Tested for physostigmine lethality at a dose of 12 mg/kg after oral administration in mice. It counts as functional. The essentials:
as §1

For `Cc1cc2c(s1)Nc1ccc(F)cc1N=C2N1CCN(C)CC1` [FLUMEZAPINE], the IC50 in test [1] worked out at 74 nM. Further, the Protection is listed as 75% in test [2], 64% in test [3] and 50% in test [4].
For `CN1CCN(C2=Nc3cc(Cl)ccc3Nc3ccccc32)CC1` [CLOZAPINE], the Protection in test [5] is listed as 53%.
The molecule `CN1CCN(C2=Nc3cc(F)ccc3Nc3sc4c(c32)CCCC4)CC1` gave an IC50 in test [1] of 34 nM. For the same molecule, the values for the Protection in [2], in test [6] and in test [3] were 46%, 71% and 46%, respectively.
In the case of `Cc1csc2c1C(N1CCN(C)CC1)=Nc1cc(F)ccc1N2`, the IC50 in test [1] was determined as 101 nM. The values for the Protection in test [2], in test [3] and in test [4] were 67%, 65% and 5%, respectively.
In turn, `O=C(CCCN1CCC(O)(c2ccc(Cl)cc2)CC1)c1ccc(F)cc1` [HALOPERIDOL] showed a Protection in [3] of 0%.
`CCc1cc2c(s1)Nc1ccc(F)cc1N=C2N1CC(C)N(C)C(C)C1` (configuration not stated): the 50% inhibitory concentration (IC50) in test [1] is 258 nM. Besides, the Protection in test [7] was 24%.
`CN1CCN(C2=Nc3cc(F)ccc3Nc3sccc32)CC1`: the IC50 in test [1] came out at 574 nM. In other words, the sub-micromolar range.
For `CCc1cc2c(s1)Nc1ccc(F)cc1N=C2N1CCN(C)C(C)C1` (configuration not stated), in [1], the IC50 is 97 nM. Also, the results for the Protection in test [2] and in test [8] were 17% and 42%, respectively.
The molecule `CCc1cc2c(s1)Nc1ccc(F)cc1N=C2N1CCN(C)CC1` gave a half-maximal inhibitory concentration (IC50) in [1] of 116 nM. Further, the Protection was 18% in test [9], 75% in test [10] and 33% in test [2].
Molecule `CC(C)c1csc2c1C(N1CCN(C)CC1)=Nc1cc(F)ccc1N2` yielded an IC50 in [1] of 26 nM. For the same molecule, the Protection in test [7] worked out at 35%.
In turn, `CCc1c(C)sc2c1C(N1CCN(C)CC1)=Nc1cc(F)ccc1N2` registered an IC50 in test [1] of 26 nM. The figures for the Protection in test [2], in test [8] and in test [3] were 75%, 53% and 60%, respectively.
Take `Cc1sc2c(c1C)C(N1CCN(C)CC1)=Nc1cc(F)ccc1N2`: the IC50 in [1] is listed as 9 nM. In addition, the Protection in [2] was found to be 74%; in test [3], 33%; in test [4] it was 5%.
Molecule `CCc1cc2c(s1)Nc1ccc(F)cc1N=C2N1CC(C)N(C)CC1C` (configuration not stated) gave an IC50 in [1] of 247 nM.
On to `Cc1sc2c(c1C(C)C)C(N1CCN(C)CC1)=Nc1cc(F)ccc1N2`, for which the half-maximal inhibitory concentration (IC50) in test [1] is 64 nM. This molecule gave a Protection in test [7] of 35%.

For the origin of these results see ChEMBL document CHEMBL1122173, “Effects of conformationally restricted 4-piperazinyl-10H-thienobenzodiazepine neuroleptics on central dopaminergic and cholinergic systems” (J Med Chem, 1982).
